Reference: ChEMBL document CHEMBL4406804, “Discovery of a Potent Steroidal Glucocorticoid Receptor Antagonist with Enhanced Selectivity against the Progesterone and Androgen Receptors (OP-3633)” (J Med Chem, 2019)
In brackets after ≈: the same amount, converted by molar mass. Activity calls are given as the source filed them. No cut-off for these calls is given here.

Experiments:
Glucocorticoid receptor [1] = target: T1, Glucocorticoid receptor (Homo sapiens, UniProt P04150); test: Antagonist activity at human glucocorticoid receptor expressed in CHO-K1 cells harboring firefly luciferase gene after 20 hrs by One-Glo luciferase reporter gene assay; type: cell-based
T1 sequence (P04150 whole entry): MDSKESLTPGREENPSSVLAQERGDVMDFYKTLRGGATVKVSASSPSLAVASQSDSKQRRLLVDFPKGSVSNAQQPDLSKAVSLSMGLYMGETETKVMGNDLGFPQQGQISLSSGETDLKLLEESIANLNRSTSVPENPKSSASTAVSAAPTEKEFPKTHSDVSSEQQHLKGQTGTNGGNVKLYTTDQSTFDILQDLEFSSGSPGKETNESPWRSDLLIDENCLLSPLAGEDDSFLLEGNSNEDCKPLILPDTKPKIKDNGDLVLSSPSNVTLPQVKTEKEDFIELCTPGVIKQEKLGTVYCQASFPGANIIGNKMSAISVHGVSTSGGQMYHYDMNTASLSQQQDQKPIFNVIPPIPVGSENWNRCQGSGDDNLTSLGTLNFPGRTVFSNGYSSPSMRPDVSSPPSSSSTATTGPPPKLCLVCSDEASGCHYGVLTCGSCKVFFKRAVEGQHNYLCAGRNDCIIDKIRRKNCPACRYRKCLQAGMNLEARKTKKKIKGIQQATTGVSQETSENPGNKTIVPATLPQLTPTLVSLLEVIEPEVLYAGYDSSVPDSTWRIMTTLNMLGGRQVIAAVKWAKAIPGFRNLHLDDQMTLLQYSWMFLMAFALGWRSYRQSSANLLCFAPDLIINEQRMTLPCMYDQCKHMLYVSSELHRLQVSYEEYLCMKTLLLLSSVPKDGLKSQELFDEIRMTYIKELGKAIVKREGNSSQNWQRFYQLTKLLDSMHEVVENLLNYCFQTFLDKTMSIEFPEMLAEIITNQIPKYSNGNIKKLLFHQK

[2] = target: T2, Glucocorticoid receptor (Homo sapiens) (UniProt P04150); test: Antagonist activity at human glucocorticoid receptor expressed in CHO-K1 cells harboring firefly luciferase gene assessed as inhibition of glucocorticoid receptor activity at 0.01 to 10000 nM after 20 hrs by One-Glo luciferase reporter gene assay relative to mifepristone; type: cell-based; set-up: scale not given: the % may be the effect or the level left
T2 sequence (whole entry): T1 sequence (P04150 whole entry)
How it was run: (§1)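 Cell-based luciferase reporter assays for GR, AR and PR, run in agonist and antagonist modes. Potency and Emax are averages of at least two determinations, reported with SD.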

Androgen receptor [3] = target: T3, Androgen receptor (Homo sapiens, UniProt P10275); test: Agonist activity at human androgen receptor in human LNCAP cells harboring firefly luciferase gene after 20 hrs by One-Glo luciferase reporter gene assay relative to mifepristone; type: cell-based; how it was run: as §1
T3 sequence (P10275 whole entry): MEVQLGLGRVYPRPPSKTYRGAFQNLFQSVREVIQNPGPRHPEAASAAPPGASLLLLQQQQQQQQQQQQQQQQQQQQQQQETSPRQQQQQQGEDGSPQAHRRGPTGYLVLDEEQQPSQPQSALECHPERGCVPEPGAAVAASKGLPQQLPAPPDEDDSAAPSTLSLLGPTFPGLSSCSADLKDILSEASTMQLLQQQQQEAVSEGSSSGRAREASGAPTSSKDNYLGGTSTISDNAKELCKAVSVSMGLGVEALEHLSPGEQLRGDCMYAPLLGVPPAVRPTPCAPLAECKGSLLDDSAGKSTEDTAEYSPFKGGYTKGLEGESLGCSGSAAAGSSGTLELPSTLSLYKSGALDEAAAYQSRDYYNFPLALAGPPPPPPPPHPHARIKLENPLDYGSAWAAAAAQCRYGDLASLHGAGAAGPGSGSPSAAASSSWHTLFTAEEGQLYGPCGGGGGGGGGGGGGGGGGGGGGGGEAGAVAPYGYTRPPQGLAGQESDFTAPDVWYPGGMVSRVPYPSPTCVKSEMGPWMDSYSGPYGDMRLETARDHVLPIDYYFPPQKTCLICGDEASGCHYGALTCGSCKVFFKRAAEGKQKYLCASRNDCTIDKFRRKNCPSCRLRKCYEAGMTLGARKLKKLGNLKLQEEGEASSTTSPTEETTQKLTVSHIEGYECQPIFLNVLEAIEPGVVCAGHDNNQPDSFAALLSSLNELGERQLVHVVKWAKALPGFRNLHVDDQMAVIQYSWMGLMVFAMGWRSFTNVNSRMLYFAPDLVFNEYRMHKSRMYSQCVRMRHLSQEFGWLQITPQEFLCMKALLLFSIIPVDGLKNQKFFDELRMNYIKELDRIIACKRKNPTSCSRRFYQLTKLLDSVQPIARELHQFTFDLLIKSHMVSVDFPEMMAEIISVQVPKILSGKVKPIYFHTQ

Progesterone receptor = target: T4, Progesterone receptor (Homo sapiens, UniProt P06401); test: Antagonist activity at human progesterone receptor expressed in CHO-K1 cells harboring firefly luciferase gene after 20 hrs by One-Glo luciferase reporter gene assay; type: cell-based; how it was run: as §1
T4 sequence (P06401 whole entry): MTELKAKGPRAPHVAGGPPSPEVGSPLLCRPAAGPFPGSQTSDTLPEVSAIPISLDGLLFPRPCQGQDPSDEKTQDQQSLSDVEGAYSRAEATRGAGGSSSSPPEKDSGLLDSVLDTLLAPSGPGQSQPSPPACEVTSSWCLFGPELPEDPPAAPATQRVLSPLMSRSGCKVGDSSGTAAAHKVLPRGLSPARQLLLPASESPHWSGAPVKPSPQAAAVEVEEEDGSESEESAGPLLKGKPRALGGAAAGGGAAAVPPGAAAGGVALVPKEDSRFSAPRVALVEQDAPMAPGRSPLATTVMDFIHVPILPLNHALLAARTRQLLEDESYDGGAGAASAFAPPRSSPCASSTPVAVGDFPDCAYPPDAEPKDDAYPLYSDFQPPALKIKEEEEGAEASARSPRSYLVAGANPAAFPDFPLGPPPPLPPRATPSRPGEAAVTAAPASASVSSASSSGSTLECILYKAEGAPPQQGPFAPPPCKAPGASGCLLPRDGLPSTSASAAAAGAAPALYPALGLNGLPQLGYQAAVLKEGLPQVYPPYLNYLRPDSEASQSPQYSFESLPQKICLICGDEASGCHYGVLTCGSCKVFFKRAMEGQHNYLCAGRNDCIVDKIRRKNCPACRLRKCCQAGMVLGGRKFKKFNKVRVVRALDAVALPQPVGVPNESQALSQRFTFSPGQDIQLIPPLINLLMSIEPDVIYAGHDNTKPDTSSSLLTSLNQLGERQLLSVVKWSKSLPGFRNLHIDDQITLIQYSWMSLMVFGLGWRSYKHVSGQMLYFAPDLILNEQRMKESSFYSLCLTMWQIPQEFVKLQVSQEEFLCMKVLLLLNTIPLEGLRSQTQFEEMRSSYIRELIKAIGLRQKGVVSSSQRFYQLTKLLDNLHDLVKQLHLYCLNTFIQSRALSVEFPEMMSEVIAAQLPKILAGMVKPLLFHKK

[4] = target: T5, Progesterone receptor (Homo sapiens) (UniProt P06401); test: Agonist activity at human progesterone receptor expressed in CHO-K1 cells harboring firefly luciferase gene after 20 hrs by One-Glo luciferase reporter gene assay; type: cell-based; how it was run: as §1
T5 sequence (whole entry): T4 sequence (P06401 whole entry)

Homo sapiens = species on record: Homo sapiens; test: Selectivity ratio, ratio of IC50 for human androgen receptor in human LNCAP cells to IC50 for human glucocorticoid receptor expressed in CHO-K1 cells harboring firefly luciferase gene; type: cell-based
Androgen receptor [5] = target: T3, Androgen receptor; test: Agonist activity at human androgen receptor in human LNCAP cells harboring firefly luciferase gene after 20 hrs by One-Glo luciferase reporter gene assay; type: cell-based
Androgen receptor [6] = target: T3, Androgen receptor; test: Antagonist activity at human androgen receptor in human LNCAP cells harboring firefly luciferase gene after 20 hrs by One-Glo luciferase reporter gene assay; type: cell-based; how it was run: as §1
CYP2C8 = target: T6, CYP2C8 (Homo sapiens, UniProt P10632); test: Inhibition of CYP2C8 (unknown origin) at 10 uM using paclitaxel as substrate relative to control; type: ADME; conditions: probe paclitaxel
T6 sequence (P10632 whole entry): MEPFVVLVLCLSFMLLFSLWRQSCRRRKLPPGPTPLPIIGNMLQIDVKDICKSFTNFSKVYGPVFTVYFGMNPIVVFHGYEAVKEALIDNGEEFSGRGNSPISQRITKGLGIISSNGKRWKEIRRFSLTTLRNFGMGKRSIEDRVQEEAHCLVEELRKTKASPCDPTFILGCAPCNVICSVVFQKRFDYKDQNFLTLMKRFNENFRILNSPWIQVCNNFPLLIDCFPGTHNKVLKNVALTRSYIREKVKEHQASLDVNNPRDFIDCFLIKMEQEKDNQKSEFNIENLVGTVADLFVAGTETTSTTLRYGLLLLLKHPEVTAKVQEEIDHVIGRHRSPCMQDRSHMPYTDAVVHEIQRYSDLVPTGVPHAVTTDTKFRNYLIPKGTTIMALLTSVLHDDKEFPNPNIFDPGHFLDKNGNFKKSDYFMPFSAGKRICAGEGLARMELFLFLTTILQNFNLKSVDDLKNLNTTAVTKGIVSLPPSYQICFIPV

CYP3A4 = CYP3A4 (Homo sapiens, UniProt P08684); test: Inhibition of CYP3A4 (unknown origin) at 10 uM using midazolam as substrate relative to control; type: ADME; conditions: probe midazolam
[7] = Solubility of compound in fasted state simulated intestinal fluid at pH 6.5; type: physicochemical
[8] = Solubility of compound in fasted state simulated gastric fluid at pH 1.2; type: physicochemical
[9] = Solubility of compound in PBS at pH 7.4; type: physicochemical
Glucocorticoid receptor [10] = target: T1, Glucocorticoid receptor; test: Displacement of fluormone tracer from full length human recombinant glucocorticoid receptor expressed in baculovirus expression system incubated for 2 hrs by competitive fluorescence polarization binding assay
Glucocorticoid receptor [11] = target: T1, Glucocorticoid receptor; test: Antagonist activity at human glucocorticoid receptor expressed in CHO-K1 cells assessed as inhibition of glucocorticoid receptor-dexamethasone coactivator protein-protein interaction incubated for 24 hrs by bioluminescence assay; type: cell-based

Chain of CYP3A4 (P08684 whole entry): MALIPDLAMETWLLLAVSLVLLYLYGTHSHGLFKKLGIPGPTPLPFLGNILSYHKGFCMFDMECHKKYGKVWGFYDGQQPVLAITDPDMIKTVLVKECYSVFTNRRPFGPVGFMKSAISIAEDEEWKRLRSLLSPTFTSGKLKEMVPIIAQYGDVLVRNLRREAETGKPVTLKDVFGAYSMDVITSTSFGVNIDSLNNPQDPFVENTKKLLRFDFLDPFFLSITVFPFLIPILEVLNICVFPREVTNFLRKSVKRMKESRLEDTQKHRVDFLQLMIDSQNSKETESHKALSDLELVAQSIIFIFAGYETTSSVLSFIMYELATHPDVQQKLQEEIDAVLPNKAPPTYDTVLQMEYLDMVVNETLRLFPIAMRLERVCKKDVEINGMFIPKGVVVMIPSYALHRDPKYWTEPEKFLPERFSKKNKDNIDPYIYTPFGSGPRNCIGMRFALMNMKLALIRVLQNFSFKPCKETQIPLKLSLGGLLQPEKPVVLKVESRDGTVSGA

| SMILES | IC50 (Glucocorticoid receptor [1]) [µM] | Activity [2] [%] | Emax at 20 h (Androgen receptor [3]) [%] | IC50 (Progesterone receptor) [µM] | agonist activity [4] | Ratio (Homo sapiens) | EC50 (Androgen receptor [5]) [µM] | IC50 (Androgen receptor [6]) [µM] | inhibition at 10 µM (CYP2C8) [%] | inhibition at 10 µM (CYP3A4) [%] | solubility [7] [µM] | solubility [8] [µM] | solubility [9] [µM] | IC50 (Glucocorticoid receptor [10]) [µM] | IC50 (Glucocorticoid receptor [11]) [µM] |
| --- | --- | --- | --- | --- | --- | --- | --- | --- | --- | --- | --- | --- | --- | --- | --- |
| CC(C)(C)C#C[C@]1(O)CC[C@H]2[C@@H]3CCC4=CC(=O)CC[C@@H]4[C@H]3[C@@H](c3ccc(N4CCOCC4)cc3)C[C@@]21C | 0.0103 | 100 | 5.1 | 0.0048 | inactive | 10 to 30 | > 2.5 | 0.208 | – | – | – | – | – | – | – |
| CN(C)c1ccc([C@H]2C[C@@]3(C)[C@@H](CC[C@@]3(O)C#CC(C)(C)C)[C@@H]3CCC4=CC(=O)CC[C@]4(C)[C@H]32)cc1 | 0.0336 | 100 | 7.4 | 2.49 | inactive | 70 | > 2.5 | > 5 | 84 | 71 | – | – | – | – | – |
| CN(C)c1ccc([C@H]2C[C@@]3(C)[C@@H](CC[C@@]3(O)C#CC(C)(C)C)[C@@H]3CCC4=CC(=O)CC[C@@H]4[C@H]32)cc1 | – | 100 | – | 0.0034 | inactive | 10 to 30 | – | 0.165 | – | – | – | – | – | – | – |
| CC(C)(C)C#C[C@]1(O)CC[C@H]2[C@@H]3CCC4=CC(=O)CC[C@@H]4[C@H]3[C@@H](c3ccc(N4CCN(S(C)(=O)=O)CC4)cc3)C[C@@]21C | 0.0122 | 100 | 18.1 | 0.0046 | inactive | 10 to 30 | > 2.5 | 0.359 | – | – | – | – | – | – | – |
| CN(C)c1ccc([C@H]2C[C@@]3(C)[C@@H](CC[C@@]3(O)C#CC3CC3)[C@@H]3CCC4=CC(=O)CC[C@]4(C)[C@H]32)cc1 | 0.0285 | 100 | 5.4 | 1.49 | inactive | – | > 2.5 | 1.45 | 70 | 53 | – | – | – | – | – |
| CC#C[C@]1(O)CC[C@H]2[C@@H]3CCC4=CC(=O)CCC4=C3[C@@H](c3ccc(N(C)C)cc3)C[C@@]21C [MIFEPRISTONE] | – | – | – | – | – | – | – | – | – | – | 5.4 (≈ 2.32 µg/mL) | > 1160 | 3 (≈ 1.29 µg/mL) | – | – |
| CN(C)c1ccc([C@H]2C[C@@]3(C)[C@@H](CC[C@@]3(O)C#CC(C)(C)C)[C@@H]3CCC4=CC(=O)CCC4=C32)cc1 | – | 100 | – | 0.0144 | inactive | 10 to 30 | – | 0.129 | – | – | – | – | – | 0.008 | 0.0075 |
